Test [1] has as its system Cricetinae gen. sp. Briefly: Total cultures(6) versus active (1) at 10e-10 M conc. in hamster tracheal organ culture assay (TOC). The class given is functional, Trachea. Summed up:
(§1)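 Tracheas from Syrian golden hamsters kept on a vitamin A deficient diet from birth to 30–32 days old. Cultured serum-free (CMRL 1066 with insulin, hydrocortisone, glutamine, antibiotics), one explant per dish, 50% O2/45% N2/5% CO2, 36 °C, rocked. 3 days without retinoid, then 7 days with retinoid, medium renewed three times. Histology on day 10. Active means keratin/keratohyaline granules absent. Usually duplicate, 6–7 tracheas per concentration.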

The subject of test [2] is Cricetinae gen. sp. The experiment in a line: Total cultures(14) versus active (4) at 10e-8 M conc. in hamster tracheal organ culture assay (TOC). The test is classed as functional, Trachea. Summed up:
as §1

The subject of test [3] is Cricetinae gen. sp. The experiment in a line: ED50 of retinoid required to effect reversal of keratinization. The class given is functional. Summed up: as §1
For test [4], the system named is Cricetinae gen. sp. The experiment in a line: Relative potency with respect to retinoic acid in hamster tracheal organ culture assay (TOC). The test is classed as functional, Cricetulus griseus, Trachea.
Test [5] concerns the target T1, Ornithine decarboxylase (Mus musculus) (UniProt P00860).
T1 sequence (whole entry): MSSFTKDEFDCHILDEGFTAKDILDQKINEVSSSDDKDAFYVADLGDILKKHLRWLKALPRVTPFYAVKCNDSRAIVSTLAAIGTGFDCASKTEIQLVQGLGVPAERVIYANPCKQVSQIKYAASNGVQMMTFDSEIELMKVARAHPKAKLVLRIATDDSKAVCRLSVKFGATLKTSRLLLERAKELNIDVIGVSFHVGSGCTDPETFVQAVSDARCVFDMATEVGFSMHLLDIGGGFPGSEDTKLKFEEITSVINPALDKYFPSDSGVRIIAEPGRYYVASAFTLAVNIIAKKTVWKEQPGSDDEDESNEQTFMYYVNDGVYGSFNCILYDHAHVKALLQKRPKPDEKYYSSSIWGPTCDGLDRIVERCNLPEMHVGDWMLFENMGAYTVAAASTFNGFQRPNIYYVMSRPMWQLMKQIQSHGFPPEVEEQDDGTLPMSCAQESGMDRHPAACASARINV
The experiment in a line: Percent inhibition of the induction of ornithine decarboxylase at 17 nmol dose in mouse dorsal epidermis (ODC assay). The class given is functional.

In test [6] the target is T1, Ornithine decarboxylase (Mus musculus). The experiment in a line: Percent inhibition of the induction of ornithine decarboxylase at 1.7 nmol in mouse dorsal epidermis (ODC assay). The class given is functional.
Test [7] deals with Cricetinae gen. sp. Briefly: Total cultures(12) versus active (3) at 10e-9 M conc. in hamster tracheal organ culture assay (TOC). The class given is functional, Trachea. Summed up: as §1

Some results are limits rather than exact numbers.

With `CCOC(=O)c1ccc(/C=C(C)/C=C/C2=C(C)CCCC2(C)C)o1`, the Active/total cultures in the test with Cricetinae gen. sp. [1] is 17%; in the test with Cricetinae gen. sp. [2], 29%; with Cricetinae gen. sp. [7], 25%. In addition, the ED50 with Cricetinae gen. sp. [3] came to 0.02 nM. Moreover, the Relative activity in the test on Cricetinae gen. sp. [4] was <<0.1. In addition, the inhibition of control in test [5] and in test [6] was 9% each time.

The values above are taken from ChEMBL document CHEMBL1122284, “Aromatic retinoic acid analogues. 2. Synthesis and pharmacological activity” (1983).
